According to PubChem BioAssay AID588825 (Broad Institute, 2011):
Active and inactive are the calls of the source.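 How the source made its calls: active means signal drop whose fitted AC50 is at most twice the top valid dose for that sample; inconclusive means flat fit with a moderate drop, or a poor fit; inactive means the rest.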

Tested on: not listed separately
Test: SR-BI-independent HDL uptake inhibition, parental line – CHO ldlA7 parental cells, fluorescence, dry powder, counter-screen for SR-BI HDL uptake inhibitor project, dose response (AID 588825)
Conditions: CHO ldlA7 parental cells, DiI-HDL uptake fluorescence, 3 h; at 30 µM (top of the series)
Method in brief: (§1)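 Assay system: parental CHO ldlA7 cells lacking LDL receptor, no mSR-BI overexpression; Probe or stimulus: DiI-labelled HDL at 10 µg/mL final; Times: 3 h exposure at 37 °C; Detection: bottom-read fluorescence after two PBS washes, excitation 550 nm, emission 595 nm.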

SMILES | activity change, negative = inhibition
C[C@@H]1CN([C@@H](C)CO)C(=O)Cc2cc(NC(=O)Nc3ccc(C(F)(F)F)cc3)ccc2O[C@@H]1CN(C)S(=O)(=O)c1ccc(Cl)cc1 | 19.1% (inactive)

Same assay, conditions: CHO ldlA7 parental cells, DiI-HDL uptake fluorescence, 3 h; at 35 µM (top of the series)

SMILES | activity change, negative = inhibition
COc1cc(OC)cc(C(=O)Nc2nc(-c3ccc4c(c3)CCN4C(=O)OC(C)(C)C)cs2)c1 | 1.78% (inactive)
COc1ccc(-c2cc(CC(=O)N(C3CCCCC3)C(C)C(=O)NC3CCCC3)no2)cc1OC (configuration not stated) | 3.44% (inactive)
C[C@@H]1CN([C@H](C)CO)C(=O)c2cc(NC(=O)Cc3cn(C)c4ccccc34)ccc2O[C@H]1CN(C)S(=O)(=O)c1ccc(Cl)cc1 | 5.56% (inactive)
C[C@H](C(=O)NC1CCCC1)N(C(=O)Cn1nnc(-c2ccc3c(c2)OCO3)n1)C1CCCCC1 | 0.283% (inactive)
COc1cc(OC)cc(C(=O)Nc2nc(-c3ccc4c(c3)CCN4C(=O)CN(C)C)cs2)c1 | 3.12% (inactive)
CCC(=O)N1CC(C)(C)c2cc(-c3csc(NC(=O)c4cc(OC)cc(OC)c4)n3)ccc21 | -2.41% (inactive)
CC(=O)N1CCc2cc(-c3nc(NC(=O)c4cccc(OC(F)(F)F)c4)sc3C)ccc21 | 0.208% (inactive)
CCNC(=O)N1CCc2cc(-c3csc(NC(=O)c4cc(OC)cc(OC)c4)n3)ccc21 | -0.713% (inactive)
COCC(=O)N1CCc2cc(-c3csc(NC(=O)c4cc(OC)cc(OC)c4)n3)ccc21 | 1.62% (inactive)
COc1c(NC(=O)C(=O)c2ccc(OCCN3CCOCC3)c3ccccc23)cc(C(C)(C)C)cc1NS(C)(=O)=O | 8% (inactive)
CC1CCC/C=C/C2CC(O)CC2C(O)/C=C\C(=O)O1 (configuration not stated) | -6.83% (inactive)
Cc1ccc2oc(-c3cccc(NC(=O)c4cc(-n5cnnc5)ccc4Cl)c3)nc2c1 | -1.07% (inactive)
CCC(=O)N1CCc2cc(-c3csc(NC(=O)c4cccc(OC)c4)n3)ccc21 | 14.2% (inactive)
CCC(=O)N1CCc2cc(-c3csc(NC(=O)c4ccc(F)c(OC)c4)n3)ccc21 | 7.73% (inactive)
CC(C)(Sc1cc(C(C)(C)C)c(O)c(C(C)(C)C)c1)Sc1cc(C(C)(C)C)c(O)c(C(C)(C)C)c1 | -1.71% (inactive)

Tested on: CHO ldlA7 parental cells, DiI-HDL uptake fluorescence, 3 h
Test: as above
Conditions: not given
Method in brief: as §1

SMILES | AC50
CCCCCCC1CCC/C1=N\NC(N)=S (configuration not stated) | > 70 µM (inactive)
